Test results as given in ChEMBL document CHEMBL4842319, “Synthesis of alkynylated 1,2,4-oxadiazole/1,2,3-1H-triazole glycoconjugates: Discovering new compounds for use in chemotherapy against lung carcinoma and Mycobacterium tuberculosis” (Eur J Med Chem, 2021).
Converted amounts (≈) assume the structure as drawn.

How the values were obtained:
[1] = system: Mycobacterium tuberculosis; assay: Antimycobacterial activity against Mycobacterium tuberculosis H37Ra ATCC 25177 assessed as inhibition of bacterial growth incubated for 9 days by resazurin microtiter assay; assay type: functional; conditions: H37Ra ATCC 25177, 216 h, time 9 day
Procedure, shortened: (§1)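 REMA broth microdilution in 7H9-S medium, run in duplicate. Test compounds were serially two-fold diluted on the plate from 64 to 0.5 µg/mL. Inoculum taken from fresh Löwenstein-Jensen culture, adjusted to McFarland no. 1 and diluted 1:20. Plates were sealed and incubated at 37 °C in normal atmosphere for 9 days, then resazurin was added. Rifampicin and ethambutol served as standards. MIC reported in µg/mL.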

[2] = system: Mycobacterium tuberculosis; assay: Antimycobacterial activity against Mycobacterium tuberculosis H37Rv ATCC 27294 assessed as inhibition of bacterial growth incubated for 9 days by resazurin microtiter assay; assay type: functional; conditions: H37Rv ATCC 27294, 216 h, time 9 day; procedure, shortened: as §1
[3] = Cytotoxicity against mouse RAW264.7 cells assessed as reduction in cell viability incubated for 48 hrs by MTT assay; assay type: cell-based
Procedure, shortened: (§2)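 RAW 264.7 macrophages and HepG2 cells were cultured in DMEM at 37 °C, 5% CO2. For the assay, 10⁵ cells/well were preincubated for 24 h, then exposed to compounds at […] for 48 h, in duplicate. MTT (5 mg/mL in PBS) was added for 2 h and absorbance read at 570 nm. Untreated wells served as the negative control. CC50 obtained by regression analysis.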

[4] = Cytotoxicity against human HepG2 cells assessed as reduction in cell viability incubated for 48 hrs by MTT assay; assay type: cell-based; procedure, shortened: as §2
[5] = Cytotoxicity against African green monkey Vero cells assessed as reduction in cell viability measured after 5 days by MTT assay; assay type: cell-based; conditions: chlorocebus sabaeus, time 5 day
Procedure, shortened: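 Vero cells in DMEM with 10% inactivated FBS, plated at 1×10⁴ cells/well 24 h before treatment. Compounds were applied at 800, 400, 200, 100 and 50 µM, with at most 0.8% DMSO, for 5 days at 37 °C. MTT (1 mg/mL) was added for 4 h, formazan solubilised in DMSO and OD570 read. CC50 is the concentration giving a 50% reduction in absorbance.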

[6] = Selectivity index, ratio of CC50 for mouse RAW264.7 cells to MIC for antimycobacterial activity against Mycobacterium tuberculosis H37Rv ATCC 27294; assay type: toxicity; conditions: read-out: Selectivity Index
[7] = Selectivity index, ratio of CC50 for human HepG2 cells to MIC for antimycobacterial activity against Mycobacterium tuberculosis H37Rv ATCC 27294; assay type: toxicity; conditions: read-out: Selectivity Index
SK-MEL-103 = assay: Cytotoxicity against human SK-MEL-103 cells assessed as inhibition of cell proliferation at 25 uM incubated for 72 hrs by MTT assay relative to control; assay type: functional; set-up: scale not given: the % may be the effect or the level left
Procedure, shortened: (§3)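 Tumor lines from NCI. PC-3, HCT-116 and NCIH-460 were grown in RPMI 1640; SKMEL-103 and AGP-01 in DMEM; all with 10% FBS at 37 °C, 5% CO2. Seeding was 0.3×10⁶ cells/mL for SKMEL-103 and AGP-01, 0.1×10⁶ for PC-3 and NCIH-460, and 0.7×10⁵ for HCT-116. Cells were exposed to compound at 25 µM for 72 h. Cells were centrifuged, 1% MTT added for 3 h, formazan dissolved in DMSO and read at 570 nm.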

[8] = Cytotoxicity against human AGP01 cells assessed as inhibition of cell proliferation at 25 uM incubated for 72 hrs by MTT assay relative to control; assay type: functional; set-up: scale not given: the % may be the effect or the level left; procedure, shortened: as §3
HCT-116 = assay: Cytotoxicity against human HCT-116 cells assessed as inhibition of cell proliferation at 25 uM incubated for 72 hrs by MTT assay relative to control; assay type: functional; set-up: scale not given: the % may be the effect or the level left; procedure, shortened: as §3
PC-3 = assay: Cytotoxicity against human PC-3 cells assessed as inhibition of cell proliferation at 25 uM incubated for 72 hrs by MTT assay relative to control; assay type: functional; set-up: scale not given: the % may be the effect or the level left; procedure, shortened: as §3
NCI-H460 [9] = assay: Cytotoxicity against human NCI-H460 cells assessed as inhibition of cell proliferation at 25 uM incubated for 72 hrs by MTT assay relative to control; assay type: functional; set-up: scale not given: the % may be the effect or the level left; procedure, shortened: as §3
NCI-H460 [10] = assay: Antiproliferative activity against human NCI-H460 cells assessed as inhibition of cell growth incubated for 72 hrs by MTT assay; assay type: functional, cell-based; conditions: NCI-H460, 72 h
Procedure, shortened: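 NCIH-460 cells in RPMI 1640 with 10% FBS at 0.1×10⁶ cells/mL, treated for 72 h at 37 °C, 5% CO2. MTT read-out: 1% MTT for 3 h, formazan dissolved in DMSO, absorbance at 570 nm. IC50 derived from absorbances by nonlinear regression.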

[11] = system: Mycobacterium tuberculosis; assay: Antimycobacterial activity against Mycobacterium tuberculosis H37Rv ATCC 27294 assessed as inhibition of bacterial growth by agar dilution method; assay type: functional
[12] = system: Mycobacterium tuberculosis; assay: Antitubercular activity against Mycobacterium tuberculosis H37Rv; assay type: functional

CC(=O)OC[C@H]1O[C@H](OC[C@@H](Cn2cc(CN(c3nc(-c4ccc(C(F)(F)F)cc4)no3)C3CCCCC3)nn2)OC(C)=O)C=C[C@@H]1OC(C)=O
MIC [1]: ≥ 64 µg/mL
MIC [2]: ≥ 64 µg/mL
CC50 at 48 h [3]: 64.1 µg/mL (≈ 89 µM)
CC50 at 48 h [4]: 81.4 µg/mL (≈ 113 µM)
CC50 at 120 h [5]: 706 µM
selectivity ratio [6]: < 1
selectivity ratio [7]: 1.67

C#CCN(c1nc(-c2cccc(Br)c2)no1)C1CCCCC1
Activity (SK-MEL-103): 39.4%
Activity [8]: 69.1%
Activity (HCT-116): 65.6%
Activity (PC-3): 58.6%
Activity (NCI-H460 [9]): 17.9%
MIC [1]: ≥ 64 µg/mL
MIC [2]: 32 µg/mL (≈ 88.8 µM)
CC50 at 48 h [3]: 31.8 µg/mL (≈ 88.2 µM)
CC50 at 48 h [4]: 53.5 µg/mL (≈ 148 µM)
selectivity ratio [6]: 0.9
selectivity ratio [7]: 1.67

CC(=O)OC[C@H]1O[C@H](OC[C@@H](Cn2cc(CN(c3nc(-c4cccc(C)c4)no3)C3CCCCC3)nn2)OC(C)=O)C=C[C@@H]1OC(C)=O
Activity (SK-MEL-103): 69%
Activity [8]: 38.9%
Activity (HCT-116): 69.5%
Activity (PC-3): 9.2%
Activity (NCI-H460 [9]): 26.1%
MIC [1]: ≥ 64 µg/mL
MIC [2]: ≥ 64 µg/mL
CC50 at 48 h [3]: 46.4 µg/mL (≈ 69.6 µM)
CC50 at 48 h [4]: 39.2 µg/mL (≈ 58.8 µM)
selectivity ratio [6]: < 0.72
selectivity ratio [7]: < 0.61

COc1ccc(-c2noc(N(Cc3cn(C[C@H](CO[C@@H]4C=C[C@H](OC(C)=O)[C@@H](COC(C)=O)O4)OC(C)=O)nn3)C3CCCCC3)n2)cc1
Activity (SK-MEL-103): 29.8%
Activity [8]: 59.2%
Activity (HCT-116): 24.2%
Activity (PC-3): 21.6%
Activity (NCI-H460 [9]): 24.2%
MIC [1]: 16 µg/mL (≈ 23.4 µM)
MIC [2]: 32 µg/mL (≈ 46.9 µM)
CC50 at 48 h [3]: 86.3 µg/mL (≈ 126 µM)
CC50 at 48 h [4]: 141 µg/mL (≈ 207 µM)
CC50 at 120 h [5]: 575 µM
selectivity ratio [6]: 2.7
selectivity ratio [7]: 4.41

CC(=O)OC[C@H]1O[C@H](OC[C@@H](Cn2cc(CN(c3nc(-c4ccc(C)cc4)no3)C3CCCCC3)nn2)OC(C)=O)C=C[C@@H]1OC(C)=O
MIC [1]: 8 µg/mL (≈ 12 µM)
MIC [2]: 16 µg/mL (≈ 24 µM)
CC50 at 48 h [3]: 45.3 µg/mL (≈ 68 µM)
CC50 at 48 h [4]: 36.8 µg/mL (≈ 55.2 µM)
CC50 at 120 h [5]: 498 µM
selectivity ratio [6]: 2.83
selectivity ratio [7]: 2.3

C#CCN(c1nc(-c2cccc(C)c2)no1)C1CCCCC1
Activity (SK-MEL-103): 87.7%
Activity [8]: 94.5%
Activity (HCT-116): 86.5%
Activity (PC-3): 29.4%
Activity (NCI-H460 [9]): 40.2%
MIC [1]: ≥ 64 µg/mL
MIC [2]: 32 µg/mL (≈ 108 µM)
CC50 at 48 h [3]: 25.9 µg/mL (≈ 87.6 µM)
CC50 at 48 h [4]: 44.4 µg/mL (≈ 150 µM)
selectivity ratio [6]: 0.8
selectivity ratio [7]: 1.38

C#CCN(c1nc(-c2ccc(OC)cc2)no1)C1CCCCC1
Activity (SK-MEL-103): 37.3%
Activity [8]: 57.3%
Activity (HCT-116): 40.7%
Activity (PC-3): 23.7%
Activity (NCI-H460 [9]): 69.1%
IC50 (NCI-H460 [10]): 1 µg/mL (≈ 3.21 µM)
MIC [1]: ≥ 64 µg/mL
MIC [2]: 64 µg/mL (≈ 206 µM)
CC50 at 48 h [3]: 28 µg/mL (≈ 89.8 µM)
CC50 at 48 h [4]: 72.5 µg/mL (≈ 233 µM)
selectivity ratio [6]: 0.46
selectivity ratio [7]: 1.13

CCCCCc1ccc(-c2cn(CC(O)COc3cccc4c3OCC3(CCCCC3)C4=O)nn2)cc1 (configuration not stated)
MIC [11]: 0.78 µg/mL (≈ 1.55 µM)

C#CCN(c1nc(-c2ccc(F)cc2)no1)C1CCCCC1
Activity (SK-MEL-103): 47.3%
Activity [8]: 50.4%
Activity (HCT-116): 44.9%
Activity (PC-3): 25.4%
Activity (NCI-H460 [9]): 50.5%
IC50 (NCI-H460 [10]): 1.16 µg/mL (≈ 3.88 µM)
MIC [1]: 64 µg/mL (≈ 214 µM)
MIC [2]: 64 µg/mL (≈ 214 µM)
CC50 at 48 h [3]: 20.9 µg/mL (≈ 69.9 µM)
CC50 at 48 h [4]: 41.1 µg/mL (≈ 137 µM)
selectivity ratio [6]: 0.32
selectivity ratio [7]: 0.64

CC(C)c1ccc(-c2nc(CN3CCN(c4ccnc5c(-c6cccnc6)cccc45)CC3)no2)cc1
MIC [12]: 0.25 µg/mL (≈ 0.51 µM)

CC(=O)OC[C@H]1O[C@H](OC[C@@H](Cn2cc(CN(c3nc(-c4ccc(F)cc4)no3)C3CCCCC3)nn2)OC(C)=O)C=C[C@@H]1OC(C)=O
Activity (SK-MEL-103): 20.7%
Activity [8]: 69.4%
Activity (HCT-116): 44.9%
Activity (PC-3): 7.1%
Activity (NCI-H460 [9]): 17.7%
MIC [1]: ≥ 64 µg/mL
MIC [2]: ≥ 64 µg/mL
CC50 at 48 h [3]: 31.5 µg/mL (≈ 46.9 µM)
CC50 at 48 h [4]: 28.8 µg/mL (≈ 42.9 µM)
selectivity ratio [6]: < 0.49
selectivity ratio [7]: < 0.45

C#CCN(c1nc(-c2cccc([N+](=O)[O-])c2)no1)C1CCCCC1
Activity (SK-MEL-103): 44.4%
Activity [8]: 46%
Activity (HCT-116): 24.8%
Activity (PC-3): 7.2%
Activity (NCI-H460 [9]): 5.8%
MIC [1]: ≥ 64 µg/mL
MIC [2]: ≥ 64 µg/mL
CC50 at 48 h [3]: 34.2 µg/mL (≈ 105 µM)
CC50 at 48 h [4]: 45.5 µg/mL (≈ 139 µM)
selectivity ratio [6]: < 0.53
selectivity ratio [7]: < 0.71

C#CCOc1ccc(-c2noc(NC3CCCCC3)n2)cc1
Activity (SK-MEL-103): 62.8%
Activity [8]: 2.6%
Activity (HCT-116): 43.3%
Activity (PC-3): 64.2%
Activity (NCI-H460 [9]): 75.7%
IC50 (NCI-H460 [10]): 5.3 µg/mL (≈ 17.8 µM)
MIC [1]: 32 µg/mL (≈ 108 µM)
MIC [2]: 32 µg/mL (≈ 108 µM)
CC50 at 48 h [3]: 38.3 µg/mL (≈ 129 µM)
CC50 at 48 h [4]: 119 µg/mL (≈ 399 µM)
selectivity ratio [6]: 1.29
selectivity ratio [7]: 3.7

CC(=O)OC[C@H]1O[C@H](OC[C@@H](Cn2cc(CN(c3nc(-c4ccccc4)no3)C3CCCCC3)nn2)OC(C)=O)C=C[C@@H]1OC(C)=O
MIC [1]: 16 µg/mL (≈ 24.5 µM)
MIC [2]: 16 µg/mL (≈ 24.5 µM)
CC50 at 48 h [3]: 28.6 µg/mL (≈ 43.8 µM)
CC50 at 48 h [4]: 19.9 µg/mL (≈ 30.5 µM)
CC50 at 120 h [5]: 607 µM
selectivity ratio [6]: 1.78
selectivity ratio [7]: 1.24

COc1cccc2c1C(=O)c1c(O)c3c(c(O)c1C2=O)C[C@@](O)(C(=O)CO)C[C@@H]3O[C@H]1C[C@H](N)[C@H](O)[C@H](C)O1 [DOXORUBICIN]
IC50 (NCI-H460 [10]): 0.08 µg/mL (≈ 0.147 µM)
